# According to ChEMBL document CHEMBL4715832, “Isoquinoline-based biaryls as a robust scaffold for microtubule inhibitors” (Eur J Med Chem, 2020):
# The source made the active and inactive calls. The calls are words filed in the database; no cut-off is given here.
# Assays:
# [1] = Toxicity in Balb/c mouse at 25 mg/kg, ip administered at 48 hrs interval for 3 times; type: organism-based; conditions: in vivo
# How it was run: (§1)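 Male and female Balb/c mice dosed 3 times at 48 h intervals with 25 mg/kg of the phosphate prodrug, by the route named, and monitored for tolerability.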
# [2] = Toxicity in Balb/c mouse at 25 mg/kg, iv administered at 48 hrs interval for 3 times; type: organism-based; conditions: in vivo; how it was run: as §1
# [3] = Solubility of compound in aqueous buffer; type: physicochemical
# HeLa [4] = test: Inhibition of tubulin polymerization in human HeLa cells harboring EB3-YFP plasmid assessed as disappearance of […] comet at 10 uM after 2 mins by microscopic analysis; type: cell-based
# How it was run: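 HeLa cells (12,000/well) transiently transfected 24 h after seeding with EB3-YFP plasmid, imaged 24 h later by spinning-disc confocal at 37 °C, 5% CO2 (514 nm, 300 ms exposure, 45 frames/min). Five reference frames taken, compound added, 2 min incubation, then 5 more frames. EB3 comets counted by maxima detection; 7 cells from three independent trials.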
# [5] = Toxicity in iv dosed Balb/c mouse; type: organism-based; conditions: in vivo
# How it was run: (§2)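 Single-administration dose escalation in male and female Balb/c mice, given i.p. or i.v., to find the maximal tolerated dose of the phosphate prodrug.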
# HL-60 = test: Antiproliferative activity against human HL-60 cells assessed as reduction in cell growth after 24 hrs by MTT assay; type: functional, cell-based; conditions: HL-60, 24 h
# How it was run: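 HL-60 cells grown in RPMI 1640 with 10% FCS, no antibiotics, 37 °C, 5% CO2. Seeded 9,000 cells/well, treated 24 h later with DMSO cosolvent at 1% final. After 24 h, MTT 0.5 mg/mL for 2 h, absorbance read. Normalised to cosolvent control (100%) and Triton X-100-treated cells (0%). Means of at least three independent experiments.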
# HeLa [6] = test: Antiproliferative activity against human HeLa cells assessed as reduction in cell growth after 48 hrs by resazurin dye based fluorescence assay; type: functional
# How it was run: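 HeLa cells grown in DMEM with 10% FCS and penicillin/streptomycin, 37 °C, 5% CO2. Seeded 5,000 cells/well, treated 24 h later with DMSO 1% final, then incubated 48 h. Resazurin reduction to resorufin measured over 3 h at 37 °C by fluorescence (ex 544/em 590 nm). Normalised to cosolvent control (100%) and cell-free wells (0%). Means of at least three independent experiments.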
# HeLa [7] = test: Cell cycle arrest in human HeLa cells assessed as accumulation at G2/M phase at 500 nM measured after 24 hrs by propidium iodide staining based flow cytometry; type: functional
# How it was run: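 HeLa cells seeded 50,000/well, treated 24 h; collected, stained with 2 mg/mL propidium iodide at 4 °C for 30 min, analysed by flow cytometry (30,000 cells per condition); cells assigned to sub-G1, G1, S and G2/M by DNA content (PI signal). DMSO cosolvent 1% final.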
# HeLa [8] = test: Induction of microtubule network depolymerization in human HeLa cells assessed as accumulation of rounded cells at 120 nM after 24 hrs by immunofluorescence staining based confocal microscopic analysis; type: cell-based
# How it was run: (§3)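 HeLa cells on glass coverslips (50,000/well), adhered 18 h, then treated 24 h (DMSO 1% final). Fixed with 0.5% glutaraldehyde, quenched with 0.1% NaBH4, blocked in PBS + 10% FCS. Stained with rabbit anti-alpha-tubulin (1:400, 1 h) and Alexa 488 goat anti-rabbit secondary, with DAPI nuclear counterstain. Imaged by confocal microscopy with z-stack projections.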
# [9] = Toxicity in ip dosed Balb/c mouse; type: organism-based; conditions: in vivo; how it was run: as §2
# HeLa [10] = test: Induction of microtubule network depolymerization in human HeLa cells assessed as appearance of defective chromosome alignment at 120 nM after 24 hrs by immunofluorescence staining based confocal microscopic analysis; type: cell-based; how it was run: as §3
# HeLa [11] = test: Induction of microtubule network depolymerization in human HeLa cells assessed as induction of mitotic arrest at 120 nM after 24 hrs by immunofluorescence staining based confocal microscopic analysis; type: cell-based; how it was run: as §3
# HeLa [12] = test: Induction of microtubule network depolymerization in human HeLa cells after 24 hrs by immunofluorescence staining based confocal microscopic analysis; type: cell-based
# How it was run: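 HeLa cells seeded on glass coverslips (50,000 cells/well), allowed to adhere 18 h, then treated 24 h. Fixed with 0.5% glutaraldehyde, quenched with 0.1% NaBH4, blocked with PBS + 10% FCS. Stained with rabbit anti-alpha-tubulin (1:400, 1 h), then Alexa Fluor 488 anti-rabbit secondary, with DAPI nuclear counterstain. Imaged by confocal microscopy, including z-stack projections.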
# HeLa [13] = test: Induction of microtubule network depolymerization in human HeLa cells assessed as appearance of defective spindles at 120 nM after 24 hrs by immunofluorescence staining based confocal microscopic analysis; type: cell-based; how it was run: as §3
# CYP3A4 = CYP3A4 (Homo sapiens, UniProt P08684); test: Inhibition of human CYP3A4 at 10 uM relative to control; type: ADME
# Chain of CYP3A4 (P08684 whole entry, canonical isoform): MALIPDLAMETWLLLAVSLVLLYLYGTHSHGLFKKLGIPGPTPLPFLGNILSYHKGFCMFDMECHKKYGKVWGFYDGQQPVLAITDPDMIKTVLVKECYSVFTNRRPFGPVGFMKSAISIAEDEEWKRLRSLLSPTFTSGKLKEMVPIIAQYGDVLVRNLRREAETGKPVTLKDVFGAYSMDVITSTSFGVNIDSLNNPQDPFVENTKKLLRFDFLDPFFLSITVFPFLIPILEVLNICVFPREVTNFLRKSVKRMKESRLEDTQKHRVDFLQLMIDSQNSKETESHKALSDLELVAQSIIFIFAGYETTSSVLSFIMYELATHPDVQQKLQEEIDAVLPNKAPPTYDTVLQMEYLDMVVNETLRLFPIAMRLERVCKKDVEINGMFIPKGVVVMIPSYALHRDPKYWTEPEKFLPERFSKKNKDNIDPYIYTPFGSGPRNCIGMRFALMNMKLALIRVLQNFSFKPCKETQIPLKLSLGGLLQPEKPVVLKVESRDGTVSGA
# How it was run: (§4)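 Inhibition measured against five human cytochrome P450 isoforms, with test compound at 10 µM, applied as the dephosphorylated phenol.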
# CYP1A2 = target: T1, CYP1A2 (Homo sapiens, UniProt P05177); test: Inhibition of human CYP1A2 at 10 uM relative to control; type: ADME; how it was run: as §4
# T1 sequence (P05177 whole entry): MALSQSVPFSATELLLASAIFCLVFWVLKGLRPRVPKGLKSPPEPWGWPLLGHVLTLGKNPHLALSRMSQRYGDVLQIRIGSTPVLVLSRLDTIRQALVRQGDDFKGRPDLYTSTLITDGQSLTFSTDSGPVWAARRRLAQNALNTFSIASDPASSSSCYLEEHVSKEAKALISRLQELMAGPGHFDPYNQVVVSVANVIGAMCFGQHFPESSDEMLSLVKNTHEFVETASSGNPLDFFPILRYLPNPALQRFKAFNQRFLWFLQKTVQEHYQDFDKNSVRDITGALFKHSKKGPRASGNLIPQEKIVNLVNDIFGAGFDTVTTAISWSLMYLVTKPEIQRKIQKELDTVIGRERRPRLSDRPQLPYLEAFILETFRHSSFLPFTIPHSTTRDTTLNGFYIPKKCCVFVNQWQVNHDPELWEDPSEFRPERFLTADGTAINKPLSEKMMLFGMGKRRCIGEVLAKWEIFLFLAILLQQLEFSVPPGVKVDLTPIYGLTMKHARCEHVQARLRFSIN
# hERG (KCNH2) [14] = target: T2, hERG (KCNH2) (Homo sapiens, UniProt Q12809); test: Inhibition of human ERG at 25 uM by fluorescence polarization assay relative to control
# T2 sequence (Q12809 whole entry): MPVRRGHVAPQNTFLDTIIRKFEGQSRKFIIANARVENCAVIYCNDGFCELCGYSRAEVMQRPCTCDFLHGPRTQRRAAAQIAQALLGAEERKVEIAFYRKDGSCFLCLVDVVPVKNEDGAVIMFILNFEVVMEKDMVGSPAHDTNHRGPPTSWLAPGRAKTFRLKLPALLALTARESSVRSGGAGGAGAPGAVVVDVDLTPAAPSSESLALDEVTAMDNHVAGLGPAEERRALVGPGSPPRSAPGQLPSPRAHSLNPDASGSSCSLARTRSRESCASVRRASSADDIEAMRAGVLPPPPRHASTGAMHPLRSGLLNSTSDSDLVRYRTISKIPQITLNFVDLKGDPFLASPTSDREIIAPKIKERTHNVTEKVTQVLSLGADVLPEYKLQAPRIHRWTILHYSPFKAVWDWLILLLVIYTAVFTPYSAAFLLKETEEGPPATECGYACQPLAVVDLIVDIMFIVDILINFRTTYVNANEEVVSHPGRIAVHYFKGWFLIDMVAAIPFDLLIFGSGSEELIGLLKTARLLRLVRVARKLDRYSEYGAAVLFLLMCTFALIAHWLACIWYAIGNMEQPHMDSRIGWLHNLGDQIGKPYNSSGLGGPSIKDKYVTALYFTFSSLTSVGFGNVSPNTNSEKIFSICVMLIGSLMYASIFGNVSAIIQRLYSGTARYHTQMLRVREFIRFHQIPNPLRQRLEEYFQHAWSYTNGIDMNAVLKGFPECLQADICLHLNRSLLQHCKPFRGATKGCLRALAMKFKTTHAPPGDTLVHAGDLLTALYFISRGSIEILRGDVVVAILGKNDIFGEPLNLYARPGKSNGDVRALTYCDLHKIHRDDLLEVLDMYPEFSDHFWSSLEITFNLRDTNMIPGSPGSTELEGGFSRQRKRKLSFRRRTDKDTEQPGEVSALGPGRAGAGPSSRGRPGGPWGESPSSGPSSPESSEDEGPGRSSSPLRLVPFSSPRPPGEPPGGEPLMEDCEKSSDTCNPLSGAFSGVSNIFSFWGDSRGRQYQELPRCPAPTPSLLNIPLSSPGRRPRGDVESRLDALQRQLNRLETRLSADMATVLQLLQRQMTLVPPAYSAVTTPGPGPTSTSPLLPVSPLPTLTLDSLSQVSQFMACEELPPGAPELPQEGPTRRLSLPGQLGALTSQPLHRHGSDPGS
# How it was run: (§5)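 hERG channel inhibition measured with a fluorescence polarisation reporter assay, applied to the dephosphorylated phenol.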
# [15] = Stability in human liver microsomes assessed as parent compound remaining at 2 uM measured immediately in presence of cofactor; type: ADME, Microsome; conditions: read-out: Stabilty
# [16] = Stability in human liver microsomes assessed as parent compound remaining at 2 uM measured after 20 mins in presence of cofactor; type: ADME, Microsome; conditions: read-out: Stabilty
# [17] = Stability in human liver microsomes assessed as parent compound remaining at 2 uM measured after 30 mins in presence of cofactor; type: ADME, Microsome; conditions: read-out: Stabilty
# [18] = Stability in human liver microsomes assessed as parent compound remaining at 2 uM measured after 10 mins in presence of cofactor; type: ADME, Microsome; conditions: read-out: Stabilty
# [19] = system: liver microsomes (Mus musculus); test: Stability in mouse liver microsomes assessed as parent compound remaining at 2 uM measured immediately in absence of cofactor; conditions: read-out: Stabilty
# [20] = system: liver microsomes (Mus musculus); test: Stability in mouse liver microsomes assessed as parent compound remaining at 2 uM measured after 10 mins in presence of cofactor; conditions: read-out: Stabilty
# CYP2C19 = CYP2C19 (Homo sapiens, UniProt P33261); test: Inhibition of human CYP2C19 at 10 uM relative to control; type: ADME; how it was run: as §4
# Chain of CYP2C19 (P33261 whole entry): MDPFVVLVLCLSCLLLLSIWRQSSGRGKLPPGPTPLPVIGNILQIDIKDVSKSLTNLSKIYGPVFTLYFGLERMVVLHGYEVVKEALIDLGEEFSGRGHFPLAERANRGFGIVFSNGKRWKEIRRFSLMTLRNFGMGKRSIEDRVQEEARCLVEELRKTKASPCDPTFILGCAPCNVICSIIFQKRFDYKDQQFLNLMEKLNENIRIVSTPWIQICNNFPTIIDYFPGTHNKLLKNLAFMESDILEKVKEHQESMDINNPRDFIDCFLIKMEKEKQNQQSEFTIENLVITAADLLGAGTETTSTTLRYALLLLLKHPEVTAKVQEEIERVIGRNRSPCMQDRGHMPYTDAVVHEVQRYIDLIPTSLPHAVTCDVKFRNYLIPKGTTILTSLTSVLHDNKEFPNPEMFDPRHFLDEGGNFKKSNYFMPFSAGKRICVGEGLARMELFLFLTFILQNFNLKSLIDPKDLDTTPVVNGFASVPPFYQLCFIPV
# hERG (KCNH2) [21] = target: T2, hERG (KCNH2); test: Inhibition of human ERG at 5 uM by fluorescence polarization assay relative to control; how it was run: as §5
# [22] = Stability in human liver microsomes assessed as parent compound remaining at 2 uM measured after 40 mins in absence of cofactor; type: ADME, Microsome; conditions: read-out: Stabilty
# [23] = system: liver microsomes (Mus musculus); test: Half life in mouse liver microsomes at 2 uM
# [24] = system: liver microsomes (Mus musculus); test: Stability in mouse liver microsomes assessed as parent compound remaining at 2 uM measured after 40 mins in absence of cofactor; conditions: read-out: Stabilty
# [25] = system: liver microsomes (Mus musculus); test: Stability in mouse liver microsomes assessed as parent compound remaining at 2 uM measured immediately in presence of cofactor; conditions: read-out: Stabilty
# CYP2D6 = CYP2D6 (Homo sapiens, UniProt P10635); test: Inhibition of human CYP2D6 at 10 uM relative to control; type: ADME; how it was run: as §4
# Chain of CYP2D6 (P10635 whole entry): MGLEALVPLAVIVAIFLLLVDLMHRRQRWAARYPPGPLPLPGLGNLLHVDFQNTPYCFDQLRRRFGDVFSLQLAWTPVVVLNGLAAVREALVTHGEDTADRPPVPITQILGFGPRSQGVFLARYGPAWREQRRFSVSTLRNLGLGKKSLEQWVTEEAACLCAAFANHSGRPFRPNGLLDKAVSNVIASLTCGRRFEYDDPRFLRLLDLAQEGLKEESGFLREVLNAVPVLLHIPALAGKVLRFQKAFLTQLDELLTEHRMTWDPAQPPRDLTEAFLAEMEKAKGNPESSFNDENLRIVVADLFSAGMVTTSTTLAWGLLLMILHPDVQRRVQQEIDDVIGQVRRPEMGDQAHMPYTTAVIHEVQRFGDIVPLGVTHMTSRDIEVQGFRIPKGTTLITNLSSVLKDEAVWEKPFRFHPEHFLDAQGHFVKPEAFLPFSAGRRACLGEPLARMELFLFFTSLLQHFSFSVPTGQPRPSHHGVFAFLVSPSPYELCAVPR
# [26] = Stability in human liver microsomes assessed as parent compound remaining at 2 uM measured immediately in absence of cofactor; type: ADME, Microsome; conditions: read-out: Stabilty
# hERG (KCNH2) [27] = target: T2, hERG (KCNH2); test: Inhibition of human ERG at 1 uM by fluorescence polarization assay relative to control; how it was run: as §5
# [28] = system: liver microsomes (Mus musculus); test: Stability in mouse liver microsomes assessed as parent compound remaining at 2 uM measured after 30 mins in presence of cofactor; conditions: read-out: Stabilty
# [29] = system: liver microsomes (Mus musculus); test: Stability in mouse liver microsomes assessed as parent compound remaining at 2 uM measured after 20 mins in presence of cofactor; conditions: read-out: Stabilty
# [30] = Half life in human liver microsomes at 2 uM; type: ADME, Microsome
# [31] = Stability in human liver microsomes assessed as parent compound remaining at 2 uM measured after 40 mins in presence of cofactor; type: ADME, Microsome; conditions: read-out: Stabilty
# [32] = system: liver microsomes (Mus musculus); test: Stability in mouse liver microsomes assessed as parent compound remaining at 2 uM measured after 40 mins in presence of cofactor; conditions: read-out: Stabilty
# CYP2C9 = CYP2C9 (Homo sapiens, UniProt P11712); test: Inhibition of human CYP2C9 at 10 uM relative to control; type: ADME; how it was run: as §4
# Chain of CYP2C9 (P11712 whole entry): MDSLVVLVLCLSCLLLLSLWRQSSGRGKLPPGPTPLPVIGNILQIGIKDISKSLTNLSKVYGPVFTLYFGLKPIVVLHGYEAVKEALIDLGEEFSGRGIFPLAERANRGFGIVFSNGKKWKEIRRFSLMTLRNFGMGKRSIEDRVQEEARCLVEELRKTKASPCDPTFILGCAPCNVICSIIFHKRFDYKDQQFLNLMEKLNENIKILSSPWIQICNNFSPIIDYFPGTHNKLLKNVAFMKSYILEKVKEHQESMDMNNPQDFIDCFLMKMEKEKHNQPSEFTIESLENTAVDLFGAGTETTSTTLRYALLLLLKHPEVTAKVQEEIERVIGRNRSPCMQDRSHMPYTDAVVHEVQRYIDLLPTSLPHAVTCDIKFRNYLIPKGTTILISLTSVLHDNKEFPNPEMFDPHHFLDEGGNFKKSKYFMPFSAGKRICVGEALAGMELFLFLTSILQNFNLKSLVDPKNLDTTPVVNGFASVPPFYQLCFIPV
structure (smiles),measurement,setting,value
COc1cc2c(-c3cc(OC)c(OC)c(OC)c3)nccc2cc1OP(=O)([O-])[O-].[Na+].[Na+],Activity,[1],Non-Toxic
same,Activity,[2],Non-Toxic
same,solubility,[3],> 10 mM
same,inhibition,HeLa [4],Active
same,MTD,[5],50 mg/kg
same,EC50,HL-60,570 nM
same,Activity,HeLa [6],Dose-dependent effect
same,EC50,HeLa [6],170 nM
same,Activity,HeLa [7],Active
same,Activity,HeLa [8],Active
same,MTD,[9],32 mg/kg
same,Activity,HeLa [10],Active
same,Activity,HeLa [11],Active
same,Activity,HeLa [12],Dose-dependent effect
same,Activity,HeLa [13],Active
COc1ccc2cc[n+](C)c(-c3cc(OC)c(OC)c(OC)c3)c2c1,EC50,HeLa [6],> 30000 nM
same,Activity,HeLa [12],inactive
COc1cc2ccnc(-c3cc(OC)c(OC)c(OC)c3)c2cc1OC,EC50,HeLa [6],> 20000 nM
same,Activity,HeLa [12],Dose-dependent effect
COc1cc2c(-c3cc(OC)c(OC)c(OC)c3)nccc2cc1O,inhibition at 10 µM,CYP3A4,13%
same,inhibition at 10 µM,CYP1A2,-4%
same,inhibition at 25 µM,hERG (KCNH2) [14],-5%
same,"remaining at 0 min, 2 µM",[15],100%
same,"remaining at 20 min, 2 µM",[16],84%
same,"remaining at 0.5 h, 2 µM",[17],75%
same,"remaining at 10 min, 2 µM",[18],99%
same,"remaining at 0 min, 2 µM",[19],100%
same,"remaining at 10 min, 2 µM",[20],93%
same,EC50,HL-60,340 nM
same,inhibition at 10 µM,CYP2C19,-49%
same,inhibition at 5 µM,hERG (KCNH2) [21],-18%
same,"remaining at 40 min, 2 µM",[22],98%
same,Activity,HeLa [6],Dose-dependent effect
same,EC50,HeLa [6],120 nM
same,half-life at 2 µM,[23],1.12 h
same,"remaining at 40 min, 2 µM",[24],105%
same,"remaining at 0 min, 2 µM",[25],100%
same,inhibition at 10 µM,CYP2D6,19%
same,"remaining at 0 min, 2 µM",[26],100%
same,inhibition at 1 µM,hERG (KCNH2) [27],-3%
same,"remaining at 0.5 h, 2 µM",[28],73%
same,"remaining at 20 min, 2 µM",[29],82%
same,half-life at 2 µM,[30],1.13 h
same,"remaining at 40 min, 2 µM",[31],69%
same,"remaining at 40 min, 2 µM",[32],67%
same,inhibition at 10 µM,CYP2C9,16%
COc1ccc([C@H](O)c2nccc3c(OC)c(OC)c(OC)cc23)cc1,EC50,HeLa [6],> 100000 nM
COc1cccc(-c2nccc3c(OC)c(OC)c(OC)cc23)c1,EC50,HeLa [6],15000 nM
COC(=O)Nc1nc2cc(C(=O)c3cccs3)ccc2[nH]1 [NOCODAZOLE],EC50,HeLa [6],40 nM
